The subject of one assay is CCRF-CEM. In words: Cytotoxicity in human leukemic CCRF-CEM cells. The class given is functional, cell-based. The gist of the method: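 CCRF-CEM cells in RPMI 1640 with 10% FBS, 2 mM glutamine and pen/strep at 37 °C, 5% CO2, seeded at 1 × 10^5 cells/mL. Agent from 1 mM water stock, diluted in PBS over a concentration range, 72 h exposure. Cells counted by Coulter Counter. Duplicate wells, each curve repeated at least three times. IC50 is 50% growth inhibition versus medium control, from a sigmoidal fit.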

Assay [1] has as its system Nucleic Acid. In words: Dissociation time constant (Tau 1) for dissociation of compound and calf thymus DNA complex. The class given is nucleic-acid assay. The settings on record: Bos taurus. The gist of the method:
(§1)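 Sonicated calf thymus DNA–ligand complex equilibrated 1 h at room temperature in 0.1 SHE buffer (HEPES, EDTA, 0.1 M NaCl, pH 7.0), then rapidly mixed with SDS at 23 °C. Final concentrations 500 μM DNA, 50 μM ligand, 20 mM SDS. Absorbance followed at 423 nm over 420–3600 s and expressed as fraction of reaction. Multiexponential nonlinear least-squares fit; mean of five runs.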

Assay [2] concerns Nucleic Acid. Put plainly: Dissociation time constant (Tau 2) for dissociation of compound and calf thymus DNA complex. The format is nucleic-acid assay. The settings on record: Bos taurus. The essentials: as §1
Assay [3] relates to Nucleic Acid. In words: Dissociation time constant (Tau 3) for dissociation of compound and calf thymus DNA complex. The format is nucleic-acid assay. The note with it: Bos taurus. The gist of the method:
as §1

Numbered stars: 1 amine (or outer) side, 2 acyl side, 3 side chain; on linkers, the order of the positions; unused ones are H or OH. Bridge positions count the residues as written; N and C are the ends. Square brackets hold non-standard residues; d marks the D form. Peptide text beside a SMILES is read from it. I, II: the chains in the order shown. Actinocin(1to9) = Cc1c2oc3c(C)ccc(C(=O)[*:2])c3nc-2c(C(=O)[*:1])c(N)c1=O; NMeV = CN[C@H](C(=O)O)C(C)C; Sar = CNCC(=O)O

In the assay on CCRF-CEM, `O=C(NCCN1CCOCC1)c1cccc2c(NCCCCNCCCNc3c4ccccc4nc4c(C(=O)NCCN5CCOCC5)cccc34)c3ccccc3nc12` showed an IC50 of 0.075 µM.
In the assay with CCRF-CEM, `COc1cc(NS(C)(=O)=O)ccc1Nc1c2ccccc2nc2c(C(N)=O)cccc12` had an IC50 of 0.12 µM.
Still for that read-out and setting: in the case of `O=C(NCCN1CCOCC1)c1cccc2c(NCCCCCCCCNc3c4ccccc4nc4c(C(=O)NCCN5CCOCC5)cccc34)c3ccccc3nc12` it was 0.81 µM.
Still for that read-out and setting: the result for `CS[C@H]1SC[C@H]2C(=O)N(C)[C@@H](C(C)C)C(=O)OC[C@@H](NC(=O)c3cnc4ccccc4n3)C(=O)N[C@@H](C)C(=O)N(C)[C@@H]1C(=O)N(C)[C@@H](C(C)C)C(=O)OC[C@@H](NC(=O)c1cnc3ccccc3n1)C(=O)N[C@@H](C)C(=O)N2C` [ECHINOMYCIN] reads 0.0005 µM.
In the assay on CCRF-CEM, `CN(C)CCNC(=O)c1cccc2c(NCCCCCCCCNc3c4ccccc4nc4c(C(=O)NCCN(C)C)cccc34)c3ccccc3nc12` gave an IC50 of 0.035 µM. Moreover, the Time constant with Nucleic Acid [1] stood at 5 s; with Nucleic Acid [2], 17 s; in the assay on Nucleic Acid [3], 53 s.
In turn, `COC(=O)[C@@H]1c2cc3c(c(O)c2[C@@H](O[C@@H]2O[C@@H](C)[C@H](OC)[C@@](C)(OC)[C@H]2OC)C[C@]1(C)O)C(=O)c1c(O)cc2c(c1C3=O)O[C@@H]1O[C@@]2(C)[C@H](O)[C@@H](N(C)C)[C@@H]1O` [NOGALAMYCIN] had an IC50 in the assay with CCRF-CEM of 0.059 µM.
Still for that read-out and setting: in the case of `CN(C)CCNC(=O)c1cccc2c(NCCCCNCCCNc3c4ccccc4nc4c(C(=O)NCCN(C)C)cccc34)c3ccccc3nc12` it was 0.25 µM; in that of `CN(C)CCNC(=O)c1cccc2c(NCCCCCCNc3c4ccccc4nc4c(C(=O)NCCN(C)C)cccc34)c3ccccc3nc12`, 0.087 µM.
In the case of `COc1cc(NS(C)(=O)=O)ccc1Nc1c2ccccc2nc2ccccc12` [AMSACRINE], the IC50 with CCRF-CEM is 0.13 µM.
Same read-out and setting: in the case of `COC1C(O)CC(OC2CC(Oc3cc4cc5c(c(O)c4c(O)c3C)C(=O)[C@@H](OC3CC(OC4CC(OC6CC(C)(O)C(OC(C)=O)C(C)O6)C(O)C(C)O4)C(O)C(C)O3)[C@H]([C@H](OC)C(=O)[C@@H](O)[C@@H](C)O)C5)OC(C)C2OC(C)=O)OC1C` (stereo partly drawn) [CHROMOMYCIN] it was 0.0035 µM.
Still for that read-out and setting: in the case of `O=C(NCCN1CCOCC1)c1cccc2c(NCCCCCCNc3c4ccccc4nc4c(C(=O)NCCN5CCOCC5)cccc34)c3ccccc3nc12` it was 0.71 µM; in that of `O=C1c2c(O)ccc(O)c2C(=O)c2c(NCCNCCO)ccc(NCCNCCO)c21` [MITOXANTRONE], 0.0036 µM.
On the same count and under the same terms, in the case of `O=C(NCCN1CCOCC1)c1cccc2c(NCCNCCNCCNc3c4ccccc4nc4c(C(=O)NCCN5CCOCC5)cccc34)c3ccccc3nc12` it was 0.71 µM.
The molecule `Cc1c2oc3c(C)ccc(C(=O)N[C@@H]4C(=O)N[C@H](C(C)C)C(=O)N5CCC[C@H]5C(=O)N(C)CC(=O)N(C)[C@@H](C(C)C)C(=O)O[C@@H]4C)c3nc-2c(C(=O)N[C@@H]2C(=O)N[C@H](C(C)C)C(=O)N3CCC[C@H]3C(=O)N(C)CC(=O)N(C)[C@@H](C(C)C)C(=O)O[C@@H]2C)c(N)c1=O` [DACTINOMYCIN] (I: T[dV]P[Sar][NMeV] / II: T[dV]P[Sar][NMeV]; ester I:1-I:C, II:1-II:C; linker I:N-II:N via Actinocin(1to9)) gave an IC50 with CCRF-CEM of 0.0016 µM. Moreover, the Time constant was 19 s in the assay on Nucleic Acid [1], 68 s in the assay on Nucleic Acid [2] and 790 s in the assay with Nucleic Acid [3].
In the assay with CCRF-CEM, `CN(C)CCNC(=O)c1cccc2c(NCCNCCNCCNc3c4ccccc4nc4c(C(=O)NCCN(C)C)cccc34)c3ccccc3nc12` gave a 50% inhibitory concentration (IC50) of 0.59 µM. Further, the Time constant was 6 s with Nucleic Acid [1], 33 s in the assay on Nucleic Acid [2] and 180 s in the assay with Nucleic Acid [3].
For `O=C(NCCN1CCOCC1)c1cccc2c(NCCN3CCN(CCNc4c5ccccc5nc5c(C(=O)NCCN6CCOCC6)cccc45)CC3)c3ccccc3nc12`, the IC50 in the assay with CCRF-CEM worked out at 0.29 µM.
Take `CN(C)CCNC(=O)c1cccc2c(NCCN3CCN(CCNc4c5ccccc5nc5c(C(=O)NCCN(C)C)cccc45)CC3)c3ccccc3nc12`: in the assay with CCRF-CEM, the concentration for half-maximal inhibition (IC50) amounted to 0.063 µM. The Time constant came out at 7 s in the assay on Nucleic Acid [1], 22 s with Nucleic Acid [2] and 220 s with Nucleic Acid [3].
In the same order, the values of `CN(C)CCNC(=O)c1cccc2c(NCCCNCCCNc3c4ccccc4nc4c(C(=O)NCCN(C)C)cccc34)c3ccccc3nc12` are 0.05 µM, 6 s, 32 s and 130 s.
For `CC[C@@]1(O)C(=O)OCc2c1cc1n(c2=O)Cc2cc3ccccc3nc2-1` [CAMPTOTHECIN], in the assay with CCRF-CEM, the IC50 was 0.0053 µM.
On to `O=C(NCCN1CCOCC1)c1cccc2c(NCCCNCCCNc3c4ccccc4nc4c(C(=O)NCCN5CCOCC5)cccc34)c3ccccc3nc12`, for which, in the assay on CCRF-CEM, the 50% inhibitory concentration (IC50) is 0.047 µM. Besides, the Time constant in the assay on Nucleic Acid [1] was determined as 5 s; with Nucleic Acid [2], 30 s; with Nucleic Acid [3], 88 s.

As a reminder, the IC50 is the midpoint of a concentration-inhibition curve. The low end stands for greater potency in that assay, the high end for weaker potency in that assay.

Source of the values: ChEMBL document CHEMBL1144914, “Bisintercalating threading diacridines: relationships between DNA binding, cytotoxicity, and cell cycle arrest” (J Med Chem, 2003).
